# Where a name gives a salt, the structure may show the parent alone.
# Assays:
# K562 = assay: Growth inhibition against human K562 cells after 72 hrs by inverted microscopy; assay type: functional; conditions: K562, 72 h
# How it was run: (§1)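 Cells seeded at 2×10^4 cells/well in MEM10FCS containing compound at the test concentrations and exposed continuously for 72 h at 37 °C, 10% CO₂, 98% humidity. Untreated control wells were counted daily to confirm exponential growth. Cells were stained with crystal violet and inspected by inverted microscope, and inhibition was judged against controls. GI50 (50% growth inhibition) is the mean of duplicate wells.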
# [1] = Growth inhibition against human LoVo/DX cells after 72 hrs by inverted microscopy; assay type: functional; how it was run: as §1
# PANC-1 = assay: Growth inhibition against human PANC1 cells after 72 hrs by inverted microscopy; assay type: functional; conditions: PANC-1, 72 h; how it was run: as §1
# [2] = Growth inhibition against human IGROV-ET cells after 72 hrs by inverted microscopy; assay type: functional; how it was run: as §1
# LoVo = assay: Growth inhibition against human LoVo cells after 72 hrs by inverted microscopy; assay type: functional; how it was run: as §1
# HT-29 = assay: Growth inhibition against human HT-29 cells after 72 hrs by inverted microscopy; assay type: functional; conditions: HT-29, 72 h; how it was run: as §1
# HeLa = assay: Growth inhibition against human HeLa cells after 72 hrs by inverted microscopy; assay type: functional; how it was run: as §1
# [3] = Growth inhibition against human IGROV cells after 72 hrs by inverted microscopy; assay type: functional; how it was run: as §1
# Plasmodium falciparum = assay: Antiplasmodial activity against chloroquine-resistant Plasmodium falciparum W2 infected in human erythrocytes assessed as inhibition of parasite growth after 24 hrs by [3H]hypoxanthine incorporation assay; assay type: functional, organism-based
# How it was run: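 Ring-stage parasites, sorbitol-synchronised, in human O-negative erythrocytes in RPMI with 10% human plasma; plated at 1% parasitemia, 1% haematocrit. Compounds diluted from DMSO stocks in hypoxanthine-free medium, final DMSO 0.002%. After 24 h, [3H]-hypoxanthine (0.5 μCi/well) added for another 18 h at 37 °C. Incorporation compared with drug-free controls, IC50 by linear interpolation. Three experiments, each in triplicate.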
# [4] = Cytotoxicity against human HepG2 cells after 24 hrs by MTT assay; assay type: cell-based
# How it was run: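 Hep G2A16 hepatoma cells kept in RPMI1640 with 5% FBS and gentamicin, trypsinised and plated at 4×10^4 cells/well, then left 18 h at 37 °C before dosing. Compounds were given in triplicate at four serial-dilution concentrations starting at 1000 µg/mL, with final DMSO 0.01%, for 24 h at 37 °C. MTT (6 mg/mL in PBS) was added for 1 h 30 min, solubilised in DMSO and read at 570 nm. Cytotoxic concentration was taken from the dose–response curve.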
# [5] = Selectivity index, ratio of CC50 for human HepG2 cells to IC50 for chloroquine-resistant Plasmodium falciparum W2 infected in human erythrocytes; assay type: functional
# How it was run: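 HepG2 hepatoma cells in RPMI1640 with 5% FBS, 4×10^4 cells/well, allowed 18 h at 37 °C. Four serial dilutions from 1000 µg/mL, final DMSO 0.01%, in triplicate, for 24 h at 37 °C. Cytotoxic concentration taken from the dose–response curve, then divided by the antiplasmodial IC50.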
# [6] = Toxicity in RBC (unknown origin) assessed as hemolysis at 139 uM; assay type: cell-based; conditions: erythrocyte
Compound,GI50 (K562) [µM],GI50 [1] [µM],GI50 (PANC-1) [µM],GI50 [2] [µM],GI50 (LoVo) [µM],GI50 (HT-29) [µM],GI50 (HeLa) [µM],GI50 [3] [µM],IC50 (Plasmodium falciparum) [µM],CC50 at 24 h [4] [µM],Ratio CC50/IC50 [5],Activity [6]
COC(=O)[C@]1(C)CCC[C@@]2(C)[C@@H]3CC[C@@H]4C[C@@]3(CC[C@@H]21)C[C@@H]4CO,> 9.02,> 9.02,> 9.02,7.23,> 9.02,> 9.02,> 9.02,> 9.02,–,–,–,–
C=C1C[C@@]23CC[C@H]4[C@@](C)(CCC[C@@]4(C)C(=O)OC)[C@@H]2CC[C@H]1C3,> 9.48,> 9.48,> 9.48,> 9.48,> 9.48,> 9.48,> 9.48,8.44,8.2,32.2,3.9,–
COC(=O)[C@]1(C)CCC[C@]2(C)[C@@H]1CC[C@@]13C[C@H](C[C@H]4O[C@]412)[C@@]1(CO1)C3,> 8.66,> 8.66,> 8.66,> 8.66,> 8.66,> 8.66,> 8.66,> 8.66,10.4,1240,119.1,–
C[C@@]1(C(=O)O)CCC[C@@]2(C)C3=CC[C@H]4C[C@@]3(CC[C@H]12)C[C@]41CO1,> 9.48,> 9.48,> 9.48,> 9.48,> 9.48,> 9.48,> 9.48,> 9.48,–,–,–,–
COC(=O)[C@]1(C)CCC[C@@]2(C)[C@@H]3CC[C@H]4C[C@@]3(CC[C@@H]21)[C@@H](O)[C@@H]4C,> 9.02,> 9.02,> 9.02,> 9.02,> 9.02,> 9.02,> 9.02,8.34,34.7,–,–,–
COC(=O)[C@]1(C)CCC[C@@]2(C)[C@@H]3CC[C@H]4C[C@@]3(CC[C@@H]21)C[C@@H]4C1NCCCN1,–,–,–,–,–,–,–,–,5.4,–,–,–
COC(=O)[C@]1(C)CCC[C@@]2(C)[C@@H]3CC[C@H]4C[C@@]3(CC[C@@H]21)C[C@@H]4C=O,8.18,> 9.02,> 9.02,> 9.02,8.69,> 9.02,> 9.02,> 9.02,–,–,–,–
C=C1[C@H]2CC[C@H]3[C@]4(C)CCC[C@@](C)(C(=O)OC)[C@H]4CC[C@]3(C2)[C@H]1O,> 9.02,> 9.02,> 9.02,> 9.02,8.21,7.4,7.04,7.52,8.4,–,–,–
COC(=O)[C@]1(C)CCC[C@]2(C)[C@@H]1CC[C@@]13C[C@H](C[C@H]4O[C@]412)[C@]1(CO1)C3,> 8.66,> 8.66,> 8.66,> 8.66,> 8.66,> 8.66,> 8.66,> 8.66,6.9,810,117.4,Toxic
COc1cccc2c1C(=O)c1c(O)c3c(c(O)c1C2=O)C[C@@](O)(C(=O)CO)C[C@@H]3O[C@H]1C[C@H](N)[C@H](O)[C@H](C)O1 [DOXORUBICIN HYDROCHLORIDE],0.17,2.21,0.24,6.17,0.24,0.15,0.17,0.11,–,–,–,–
COC(=O)[C@]1(C)CCC[C@@]2(C)[C@@H]3CC[C@H]4C[C@@]3(CC[C@@H]21)C[C@]41CO1,> 9.02,> 9.02,> 9.02,> 9.02,> 9.02,> 9.02,> 9.02,> 9.02,9.6,111,11.5,–
CCN(CC)CCCC(C)Nc1ccnc2cc(Cl)ccc12 (configuration not stated) [CHLOROQUINE],–,–,–,–,–,–,–,–,–,504,–,–
C[C@@]1(C(=O)O)CCC[C@@]2(C)C3=CC[C@@H]4C[C@@]3(CC[C@H]12)CC4=O,–,–,–,–,–,–,–,–,> 157,–,–,–
COC(=O)[C@]1(C)CCC[C@@]2(C)[C@@H]3CC[C@H]4C[C@@]3(CC[C@@H]21)C[C@@H]4C(=O)O,–,–,–,–,–,–,–,–,> 144,–,–,–
COC(=O)[C@]1(C)CCC[C@@]2(C)C3=CC[C@H]4C[C@@]3(CC[C@H]12)CC4CO (mixture of isomers),> 9.02,> 9.02,> 9.02,> 9.02,> 9.02,> 9.02,> 9.02,> 9.02,33.1,–,–,–
COC(=O)[C@]1(C)CCC[C@@]2(C)[C@@H]3CC[C@H]4C[C@@]3(CC[C@@H]21)C[C@H]4C=O,> 9.02,> 9.02,> 9.02,> 9.02,> 9.02,> 9.02,> 9.02,> 9.02,–,–,–,–
COC(=O)[C@]1(C)CCC[C@@]2(C)[C@@H]3CC[C@H]4C[C@]3(C=C4C)CC[C@@H]21,> 9.48,> 9.48,> 9.48,> 9.48,> 9.48,> 9.48,> 9.48,> 9.48,8.8,44.9,5.1,–
COC(=O)[C@]1(C)CCC[C@@]2(C)[C@@H]3[C@H](O)C[C@H]4C[C@@]3(CC[C@@H]21)C[C@@H]4CO,> 8.56,> 8.56,> 8.56,> 8.56,> 8.56,> 8.56,> 8.56,> 8.56,> 143,–,–,–
COC(=O)[C@]1(C)CCC[C@@]2(C)[C@@H]3[C@@H](O)C[C@H]4C[C@@]3(CC[C@@H]21)C[C@@H]4CO,> 8.56,> 8.56,> 8.56,> 8.56,> 8.56,> 8.56,> 8.56,> 8.56,> 143,–,–,–
C=C1C[C@@]23CC[C@@H]4[C@](C)(C(=O)O)CCC[C@@]4(C)C2=CC[C@@H]1C3 [GRANDIFLORENIC ACID],–,–,–,–,–,–,–,–,23.3,–,–,–
C=C1C[C@@]23CC[C@H]4[C@@](C)(CCC[C@@]4(C)C(=O)O)[C@@H]2CC[C@@H]1C3 [KAURENOIC ACID],> 9.92,> 9.92,> 9.92,> 9.92,> 9.92,> 9.92,> 9.92,> 9.92,21.1,192,9.1,–
